Measurements: ChEMBL document CHEMBL1926614, “Substituted thiazoles V. synthesis and antitumor activity of novel thiazolo[2,3-b]quinazoline and pyrido[4,3-d]thiazolo[3,2-a]pyrimidine analogues” (2012)
Activity calls are given as the source filed them. The calls are words filed in the database; no cut-off is given here.

Legend:
Assay type in all cases: functional
[1] = Cytotoxicity against human CNS cancer cells after 48 hrs by coulter counting; conditions: Cancer cell lines
Procedure, shortened: (§1)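 NCI 60-cell-line panel covering nine tumour subpanels, tested over a 5-log dose range. Compounds were dissolved in DMSO and diluted in phosphate-buffered saline to a final DMSO below 1%. Wells held 6 × 10⁴ cells/ml and were run in duplicate. Controls contained PBS and DMSO at matching dilutions. Incubation was at 37 °C in humidified 5% CO₂. GI₅₀, TGI and LC₅₀ were reported.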

[2] = Cytotoxicity against human renal cancer cells after 48 hrs by coulter counting; conditions: Cancer cell lines; procedure, shortened: as §1
[3] = Cytotoxicity against human prostate cancer cells after 48 hrs by coulter counting; conditions: Cancer cell lines; procedure, shortened: as §1
[4] = Cytotoxicity against human breast cancer cells after 48 hrs by coulter counting; conditions: Cancer cell lines; procedure, shortened: as §1
[5] = tested on: NSCLC; test: Cytotoxicity against human NSCLC cells after 48 hrs by coulter counting; procedure, shortened: as §1
[6] = tested on: HCT-15; test: Growth inhibition of human HCT15 cells at 10 uM after 48 hrs by coulter counting; conditions: HCT-15, 48 h, read-out: GI
Procedure, shortened: (§2)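 Single-dose primary screen across the full NCI 60-cell-line panel. Stocks were made in DMSO and diluted in PBS to a final DMSO below 1%. Cultures at 6 × 10⁴ cells/ml were run in duplicate wells alongside PBS/DMSO vehicle controls at 37 °C in humidified 5% CO₂. Data were expressed as percent growth of treated cells.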

[7] = tested on: UACC-257; test: Growth inhibition of human UACC257 cells at 10 uM after 48 hrs by coulter counting; conditions: UACC-257, 48 h, read-out: GI
Procedure, shortened: (§3)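 Single-dose screen in the NCI 60 human tumor cell line panel (nine subpanels). Compounds dissolved in DMSO and diluted in phosphate buffered saline, keeping final DMSO below 1%. Added in duplicate wells to cells at 6 × 10⁴ cells/ml. Controls held PBS and DMSO at matching dilutions. Incubated at 37 °C, humidified, 5% CO₂. Reported as percent growth of treated cells.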

[8] = tested on: UACC-62; test: Growth inhibition of human UACC62 cells at 10 uM after 48 hrs by coulter counting; conditions: UACC-62, 48 h, read-out: GI; procedure, shortened: as §3
[9] = tested on: HL-60(TB); test: Growth inhibition of human HL-60(TB) cells at 10 uM after 48 hrs by coulter counting; conditions: HL-60, 48 h, read-out: GI
Procedure, shortened: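 Test compound was dissolved in DMSO and diluted in phosphate-buffered saline to a final DMSO level below 1%. Dilutions were plated in duplicate with cell culture at 6 × 10⁴ cells/ml. Vehicle controls held PBS and DMSO at matching dilutions. Incubation was at 37 °C, humidified, under 5% CO₂. Data were reported as percent growth of treated cells.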

[10] = tested on: K562; test: Growth inhibition of human K562 cells at 10 uM after 48 hrs by coulter counting; conditions: K562, 48 h, read-out: GI; procedure, shortened: as §2
[11] = tested on: A549; test: Growth inhibition of human A549 cells at 10 uM after 48 hrs by coulter counting; conditions: A549, 48 h, read-out: GI; procedure, shortened: as §2
[12] = tested on: EKVX; test: Growth inhibition of human EKVX cells at 10 uM after 48 hrs by coulter counting; conditions: read-out: GI; procedure, shortened: as §2
[13] = tested on: HOP-62; test: Growth inhibition of human HOP62 cells at 10 uM after 48 hrs by coulter counting; conditions: HOP-62, 48 h, read-out: GI; procedure, shortened: as §2
[14] = tested on: NCI-H226; test: Growth inhibition of human NCI-H226 cells at 10 uM after 48 hrs by coulter counting; conditions: NCI-H226, 48 h, read-out: GI; procedure, shortened: as §2
[15] = tested on: NCI-H23; test: Growth inhibition of human NCI-H23 cells at 10 uM after 48 hrs by coulter counting; conditions: NCI-H23, 48 h, read-out: GI; procedure, shortened: as §2
[16] = Growth inhibition of human NCI-322M cells at 10 uM after 48 hrs by coulter counting; conditions: read-out: GI; procedure, shortened: as §2
[17] = tested on: NCI-H460; test: Growth inhibition of human NCI-H460 cells at 10 uM after 48 hrs by coulter counting; procedure, shortened: as §2
[18] = tested on: NCI-H522; test: Growth inhibition of human NCI-H522 cells at 10 uM after 48 hrs by coulter counting; conditions: NCI-H522, 48 h, read-out: GI; procedure, shortened: as §2
[19] = tested on: HCT-116; test: Growth inhibition of human HCT116 cells at 10 uM after 48 hrs by coulter counting; procedure, shortened: as §2
[20] = tested on: HT-29; test: Growth inhibition of human HT-29 cells at 10 uM after 48 hrs by coulter counting; procedure, shortened: as §2
[21] = tested on: SNB-75; test: Growth inhibition of human SNB75 cells at 10 uM after 48 hrs by coulter counting; conditions: SNB-75, 48 h, read-out: GI; procedure, shortened: as §2
[22] = tested on: M14; test: Growth inhibition of human M14 cells at 10 uM after 48 hrs by coulter counting; conditions: M14, 48 h, read-out: GI; procedure, shortened: as §2
[23] = tested on: MDA-MB-435; test: Growth inhibition of human MDA-MB-435 cells at 10 uM after 48 hrs by coulter counting; procedure, shortened: as §2
[24] = tested on: SK-MEL-2; test: Growth inhibition of human SK-MEL-2 cells at 10 uM after 48 hrs by coulter counting; conditions: SK-MEL-2, 48 h, read-out: GI; procedure, shortened: as §2
[25] = tested on: SK-MEL-5; test: Growth inhibition of human SK-MEL-5 cells at 10 uM after 48 hrs by coulter counting; conditions: SK-MEL-5, 48 h, read-out: GI; procedure, shortened: as §2
[26] = tested on: A498; test: Growth inhibition of human A498 cells at 10 uM after 48 hrs by coulter counting; conditions: A498, 48 h, read-out: GI; procedure, shortened: as §2
[27] = tested on: UO-31; test: Growth inhibition of human UO31 cells at 10 uM after 48 hrs by coulter counting; conditions: UO-31, 48 h, read-out: GI; procedure, shortened: as §3
[28] = tested on: DU-145; test: Growth inhibition of human DU145 cells at 10 uM after 48 hrs by coulter counting; procedure, shortened: as §2
[29] = tested on: MCF7; test: Growth inhibition of human MCF7 cells at 10 uM after 48 hrs by coulter counting; conditions: MCF7, 48 h, read-out: GI; procedure, shortened: as §2
[30] = tested on: T47D; test: Growth inhibition of human T47D cells at 10 uM after 48 hrs by coulter counting; conditions: read-out: GI; procedure, shortened: as §3
[31] = tested on: OVCAR-3; test: Growth inhibition of human OVCAR3 cells at 10 uM after 48 hrs by coulter counting; procedure, shortened: as §2
[32] = tested on: OVCAR-8; test: Growth inhibition of human OVCAR8 cells at 10 uM after 48 hrs by coulter counting; conditions: OVCAR-8, 48 h, read-out: GI; procedure, shortened: as §2
[33] = tested on: SN12C; test: Growth inhibition of human SN12C cells at 10 uM after 48 hrs by coulter counting; conditions: read-out: GI; procedure, shortened: as §2
[34] = tested on: TK-10; test: Growth inhibition of human TK10 cells at 10 uM after 48 hrs by coulter counting; conditions: TK-10, 48 h, read-out: GI; procedure, shortened: as §3
[35] = Cytotoxicity against human leukemia cells after 48 hrs by coulter counting; conditions: Leukemia cell; procedure, shortened: as §1
[36] = Cytotoxicity against human colon cancer cells after 48 hrs by coulter counting; conditions: Cancer cell lines; procedure, shortened: as §1
[37] = read-out: LC50 (the source's name)

SMILES: CCN1CC2=C(N=C3SC=CN3C2c2ccc(OC)c(OC)c2)/C(=C/c2ccc(OC)c(OC)c2)C1 (stereo not given)
- GI50 [1]: 3.3 µM
- LC50 [1]: 82.8 µM
- TGI [1]: 26.7 µM
- GI50 [2]: 3.1 µM
- LC50 (concentration giving 50% net cell kill) [2]: 52.8 µM
- TGI [2]: 9.8 µM
- GI50 [3]: 3.4 µM
- LC50 (concentration killing 50% of cells) [3]: 68.4 µM
- TGI [3]: 29.8 µM
- GI50 [4]: 19.3 µM
- TGI [4]: 43.9 µM
- CC50 [4, 37]: 74.7 µM
- GI50 [5]: 3.2 µM
- TGI [5]: 40.1 µM
- CC50 [5, 37]: 76.5 µM
- inhibition of growth at 10 µM [6]: 75.8%
- inhibition of growth at 10 µM [7]: 63.2%
- inhibition of growth at 10 µM [8]: 62.4%
- inhibition of growth at 10 µM [9]: 48.3%
- inhibition of growth at 10 µM [10]: 95.2%
- inhibition of growth at 10 µM [11]: 61.1%
- inhibition of growth at 10 µM [12]: 27.1%
- inhibition of growth at 10 µM [13]: 84.7%
- inhibition of growth at 10 µM [14]: 53.2%
- inhibition of growth at 10 µM [15]: 43.9%
- inhibition of growth at 10 µM [16]: 19.1%
- growth inhibition (GI) [17]: Active
- inhibition of growth at 10 µM [18]: 46.1%
- growth inhibition (GI) [19]: Active
- growth inhibition (GI) [20]: Active
- inhibition of growth at 10 µM [21]: 71.4%
- inhibition of growth at 10 µM [22]: 94.3%
- growth inhibition (GI) [23]: Active
- inhibition of growth at 10 µM [24]: 11.5%
- inhibition of growth at 10 µM [25]: 60.9%
- inhibition of growth at 10 µM [26]: 18.4%
- inhibition of growth at 10 µM [27]: 40.7%
- growth inhibition (GI) [28]: Active
- inhibition of growth at 10 µM [29]: 80.5%
- inhibition of growth at 10 µM [30]: > 10%
- growth inhibition (GI) [31]: Active
- inhibition of growth at 10 µM [32]: 95.9%
- inhibition of growth at 10 µM [33]: 83.1%
- inhibition of growth at 10 µM [34]: 46.5%
- GI50 [35]: 2.6 µM
- TGI [35]: 30.7 µM
- CC50 [35, 37]: > 100 µM
- GI50 [36]: 2 µM
- LC50 (concentration giving 50% net cell kill) [36]: 29.3 µM
- TGI [36]: 4.3 µM
